Reference: ChEMBL document CHEMBL5696442, “Discovery of type II inhibitors of TGFβ-activated kinase 1 (TAK1) and mitogen-activated protein kinase kinase kinase kinase 2 (MAP4K2)” (J Med Chem, 2015)

Tests used:
[1] = target: Cyclin-dependent kinase 17 (Homo sapiens) (UniProt Q00537); assay: Inhibition of PCTAIRE2 Lys1 labeling site harbouring SKLTENLVALKEIRLEHEEGAPCTAIR in human A-375 cells at 0.5 uM by KiNativ Profiling analysis relative to control; assay type: cell-based
[2] = target: Calcium/calmodulin-dependent protein kinase type 1 (Homo sapiens) (UniProt Q14012); assay: Inhibition of CaMK1a Lys1 labeling site in human A-375 cells at 0.05 uM by KiNativ Profiling analysis relative to control; assay type: cell-based
[3] = target: T1, Aurora kinase A (Homo sapiens) (UniProt O14965); assay: Inhibition of AurA ATP Loop labeling site in human A-375 cells at 0.5 uM by KiNativ Profiling analysis relative to control; assay type: cell-based
T1 sequence (whole entry): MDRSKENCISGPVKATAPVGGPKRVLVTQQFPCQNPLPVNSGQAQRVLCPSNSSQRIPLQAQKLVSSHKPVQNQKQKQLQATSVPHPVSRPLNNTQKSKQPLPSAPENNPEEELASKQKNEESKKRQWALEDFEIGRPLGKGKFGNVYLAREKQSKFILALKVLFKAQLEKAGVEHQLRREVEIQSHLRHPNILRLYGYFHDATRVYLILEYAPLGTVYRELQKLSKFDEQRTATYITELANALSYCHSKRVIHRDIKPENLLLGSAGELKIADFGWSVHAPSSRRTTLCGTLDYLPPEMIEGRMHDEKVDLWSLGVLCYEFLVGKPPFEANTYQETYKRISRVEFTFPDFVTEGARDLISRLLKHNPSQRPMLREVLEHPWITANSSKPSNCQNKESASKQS
How it was run: (§1)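 Live A375 melanoma cells were treated with compound at 5 or 0.5 μM, then lysed. The lysates were labeled with a lysine-reactive ATP or ADP-biotin probe. Kinase protection from probe labeling was measured by KiNativ.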

[4] = target: 5'-AMP-activated protein kinase catalytic subunit alpha-2 (Homo sapiens) (UniProt P54646); assay: Inhibition of AMPKa2 Lys1 labeling site in human A-375 cells at 5 uM by KiNativ Profiling analysis relative to control; assay type: cell-based; how it was run: as §1
[5] = target: Tyrosine-protein kinase ABL2 (Homo sapiens, UniProt P42684); assay: Inhibition of ARG ACT labeling site in human A-375 cells at 5 uM by KiNativ Profiling analysis relative to control; assay type: cell-based
How it was run: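 Intact A375 melanoma cells were treated with compound at 5 or 0.5 μM, then lysed. Lysate kinases were labeled with a lysine-reactive ATP or ADP-biotin probe (KiNativ). Inhibition is read as protection of each kinase labeling site from probe labeling.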

[6] = target: Cyclin-dependent kinase 17 (Homo sapiens) (UniProt Q00537); assay: Inhibition of PCTAIRE2 Lys1 labeling site harbouring SKLTENLVALKEIRLEHEEGAPCTAIR in human A-375 cells at 5 uM by KiNativ Profiling analysis relative to control; assay type: cell-based
[7] = target: Serine/threonine-protein kinase WNK4 (Homo sapiens) (UniProt Q96J92); assay: Inhibition of Wnk4 Lys2 labeling site in human A-375 cells at 0.05 uM by KiNativ Profiling analysis relative to control; assay type: cell-based
[8] = target: T2, Serine/threonine-protein kinase TBK1 (Homo sapiens) (UniProt Q9UHD2); assay: Inhibition of TBK1 Lys1 labeling site in human A-375 cells at 0.5 uM by KiNativ Profiling analysis relative to control; assay type: cell-based
T2 sequence (whole entry): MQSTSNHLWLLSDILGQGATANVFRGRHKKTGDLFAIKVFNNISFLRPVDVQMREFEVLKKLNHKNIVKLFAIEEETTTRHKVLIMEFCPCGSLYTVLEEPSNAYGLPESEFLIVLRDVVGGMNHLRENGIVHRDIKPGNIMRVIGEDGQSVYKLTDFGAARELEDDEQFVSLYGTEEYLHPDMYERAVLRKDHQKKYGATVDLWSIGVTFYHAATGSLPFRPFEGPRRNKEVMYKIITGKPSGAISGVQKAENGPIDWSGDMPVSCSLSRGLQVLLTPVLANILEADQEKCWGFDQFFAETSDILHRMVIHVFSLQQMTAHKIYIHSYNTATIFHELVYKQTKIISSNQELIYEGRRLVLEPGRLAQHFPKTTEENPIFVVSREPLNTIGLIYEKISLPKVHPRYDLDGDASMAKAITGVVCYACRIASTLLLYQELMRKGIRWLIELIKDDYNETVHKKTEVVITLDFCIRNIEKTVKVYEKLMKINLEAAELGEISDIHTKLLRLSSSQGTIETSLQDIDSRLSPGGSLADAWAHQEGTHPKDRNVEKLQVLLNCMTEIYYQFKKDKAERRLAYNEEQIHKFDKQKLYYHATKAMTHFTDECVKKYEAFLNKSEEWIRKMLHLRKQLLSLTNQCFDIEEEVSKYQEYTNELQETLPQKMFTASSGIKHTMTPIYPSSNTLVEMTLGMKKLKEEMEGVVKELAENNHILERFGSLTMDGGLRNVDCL

[9] = target: T3, Mitogen-activated protein kinase 12 (Homo sapiens) (UniProt P53778); assay: Inhibition of p38gamma Lys2 labeling site in human Huh-7 cell lysate at 1 uM by KiNativ Profiling analysis relative to control; assay type: subcellular
T3 sequence (whole entry): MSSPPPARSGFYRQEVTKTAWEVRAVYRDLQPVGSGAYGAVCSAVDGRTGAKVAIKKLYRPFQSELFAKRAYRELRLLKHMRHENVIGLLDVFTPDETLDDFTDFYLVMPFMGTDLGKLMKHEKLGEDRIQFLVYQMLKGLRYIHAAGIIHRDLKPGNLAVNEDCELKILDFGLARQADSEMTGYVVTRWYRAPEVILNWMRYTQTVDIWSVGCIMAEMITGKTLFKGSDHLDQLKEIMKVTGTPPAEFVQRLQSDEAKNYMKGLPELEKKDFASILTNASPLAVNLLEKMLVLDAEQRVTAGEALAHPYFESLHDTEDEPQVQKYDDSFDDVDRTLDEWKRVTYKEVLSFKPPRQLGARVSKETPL

Sequence of Cyclin-dependent kinase 17 (Homo sapiens) (Q00537 whole entry, looked up): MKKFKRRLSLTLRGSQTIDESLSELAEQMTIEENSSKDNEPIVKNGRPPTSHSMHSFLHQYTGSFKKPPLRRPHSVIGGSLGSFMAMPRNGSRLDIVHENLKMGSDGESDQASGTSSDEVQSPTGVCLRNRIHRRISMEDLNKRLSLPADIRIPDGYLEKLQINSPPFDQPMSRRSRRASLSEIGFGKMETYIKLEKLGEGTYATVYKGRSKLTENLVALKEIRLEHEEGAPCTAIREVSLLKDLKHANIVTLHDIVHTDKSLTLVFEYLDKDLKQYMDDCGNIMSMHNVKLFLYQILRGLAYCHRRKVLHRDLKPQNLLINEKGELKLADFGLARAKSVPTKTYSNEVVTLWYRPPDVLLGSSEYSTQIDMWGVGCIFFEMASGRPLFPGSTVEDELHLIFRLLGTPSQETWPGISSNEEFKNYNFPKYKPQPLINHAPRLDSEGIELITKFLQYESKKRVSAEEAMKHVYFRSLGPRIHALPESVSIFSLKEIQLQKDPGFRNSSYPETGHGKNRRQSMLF
Sequence of Tyrosine-protein kinase ABL2 (P42684 whole entry): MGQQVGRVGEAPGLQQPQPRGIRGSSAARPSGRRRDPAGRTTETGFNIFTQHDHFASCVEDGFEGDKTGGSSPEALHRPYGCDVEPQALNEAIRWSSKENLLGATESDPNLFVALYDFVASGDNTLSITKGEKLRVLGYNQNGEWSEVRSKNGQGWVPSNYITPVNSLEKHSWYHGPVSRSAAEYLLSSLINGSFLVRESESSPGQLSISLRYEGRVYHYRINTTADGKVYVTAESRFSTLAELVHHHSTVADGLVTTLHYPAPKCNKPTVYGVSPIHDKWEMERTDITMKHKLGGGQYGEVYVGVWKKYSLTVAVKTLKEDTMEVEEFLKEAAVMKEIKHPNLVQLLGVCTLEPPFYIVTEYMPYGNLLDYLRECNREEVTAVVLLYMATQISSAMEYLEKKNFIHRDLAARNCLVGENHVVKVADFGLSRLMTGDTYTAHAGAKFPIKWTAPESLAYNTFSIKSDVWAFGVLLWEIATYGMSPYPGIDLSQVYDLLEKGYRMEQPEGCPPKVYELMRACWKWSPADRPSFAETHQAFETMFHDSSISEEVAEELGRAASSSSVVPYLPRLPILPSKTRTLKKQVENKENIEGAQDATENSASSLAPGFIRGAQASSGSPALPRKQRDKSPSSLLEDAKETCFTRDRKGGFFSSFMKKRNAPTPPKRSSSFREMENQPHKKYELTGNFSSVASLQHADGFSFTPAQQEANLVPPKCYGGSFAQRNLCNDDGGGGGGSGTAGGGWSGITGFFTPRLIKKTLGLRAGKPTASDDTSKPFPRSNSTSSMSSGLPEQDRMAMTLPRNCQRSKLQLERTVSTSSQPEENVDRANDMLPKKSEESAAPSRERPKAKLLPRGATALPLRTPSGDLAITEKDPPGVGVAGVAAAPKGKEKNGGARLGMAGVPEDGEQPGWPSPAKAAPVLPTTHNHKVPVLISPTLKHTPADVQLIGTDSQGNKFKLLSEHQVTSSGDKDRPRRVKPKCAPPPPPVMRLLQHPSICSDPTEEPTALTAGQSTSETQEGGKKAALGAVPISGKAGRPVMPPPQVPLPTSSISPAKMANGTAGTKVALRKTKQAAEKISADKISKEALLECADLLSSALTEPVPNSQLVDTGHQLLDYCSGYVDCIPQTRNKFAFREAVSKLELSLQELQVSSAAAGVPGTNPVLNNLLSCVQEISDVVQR
Sequence of 5'-AMP-activated protein kinase catalytic subunit alpha-2 (Homo sapiens) (P54646 whole entry, looked up): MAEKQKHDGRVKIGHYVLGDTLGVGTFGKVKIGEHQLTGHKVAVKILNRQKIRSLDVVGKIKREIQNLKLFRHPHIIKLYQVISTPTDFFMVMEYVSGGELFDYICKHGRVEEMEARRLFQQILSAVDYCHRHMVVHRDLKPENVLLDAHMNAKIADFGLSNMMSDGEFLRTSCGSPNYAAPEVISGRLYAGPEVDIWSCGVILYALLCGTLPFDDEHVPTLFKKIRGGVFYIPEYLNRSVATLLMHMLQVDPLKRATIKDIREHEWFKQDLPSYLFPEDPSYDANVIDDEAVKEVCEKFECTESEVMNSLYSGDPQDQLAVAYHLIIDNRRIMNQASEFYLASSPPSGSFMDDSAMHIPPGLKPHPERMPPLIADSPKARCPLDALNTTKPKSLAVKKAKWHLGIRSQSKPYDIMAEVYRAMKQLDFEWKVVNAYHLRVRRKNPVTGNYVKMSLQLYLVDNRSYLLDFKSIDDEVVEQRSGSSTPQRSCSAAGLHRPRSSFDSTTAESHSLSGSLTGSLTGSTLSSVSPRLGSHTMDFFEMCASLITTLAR
Sequence of Calcium/calmodulin-dependent protein kinase type 1 (Homo sapiens) (Q14012 whole entry, looked up): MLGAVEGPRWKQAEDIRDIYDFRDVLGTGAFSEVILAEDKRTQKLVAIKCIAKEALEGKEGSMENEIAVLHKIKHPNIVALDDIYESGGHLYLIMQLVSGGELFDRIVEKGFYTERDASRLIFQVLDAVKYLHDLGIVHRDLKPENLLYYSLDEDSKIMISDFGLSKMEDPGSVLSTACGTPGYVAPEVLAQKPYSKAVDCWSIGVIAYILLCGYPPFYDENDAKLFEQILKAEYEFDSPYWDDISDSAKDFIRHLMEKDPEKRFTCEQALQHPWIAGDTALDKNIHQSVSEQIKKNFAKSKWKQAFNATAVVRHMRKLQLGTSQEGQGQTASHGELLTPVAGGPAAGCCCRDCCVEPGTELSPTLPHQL
Sequence of Serine/threonine-protein kinase WNK4 (Homo sapiens) (Q96J92 whole entry): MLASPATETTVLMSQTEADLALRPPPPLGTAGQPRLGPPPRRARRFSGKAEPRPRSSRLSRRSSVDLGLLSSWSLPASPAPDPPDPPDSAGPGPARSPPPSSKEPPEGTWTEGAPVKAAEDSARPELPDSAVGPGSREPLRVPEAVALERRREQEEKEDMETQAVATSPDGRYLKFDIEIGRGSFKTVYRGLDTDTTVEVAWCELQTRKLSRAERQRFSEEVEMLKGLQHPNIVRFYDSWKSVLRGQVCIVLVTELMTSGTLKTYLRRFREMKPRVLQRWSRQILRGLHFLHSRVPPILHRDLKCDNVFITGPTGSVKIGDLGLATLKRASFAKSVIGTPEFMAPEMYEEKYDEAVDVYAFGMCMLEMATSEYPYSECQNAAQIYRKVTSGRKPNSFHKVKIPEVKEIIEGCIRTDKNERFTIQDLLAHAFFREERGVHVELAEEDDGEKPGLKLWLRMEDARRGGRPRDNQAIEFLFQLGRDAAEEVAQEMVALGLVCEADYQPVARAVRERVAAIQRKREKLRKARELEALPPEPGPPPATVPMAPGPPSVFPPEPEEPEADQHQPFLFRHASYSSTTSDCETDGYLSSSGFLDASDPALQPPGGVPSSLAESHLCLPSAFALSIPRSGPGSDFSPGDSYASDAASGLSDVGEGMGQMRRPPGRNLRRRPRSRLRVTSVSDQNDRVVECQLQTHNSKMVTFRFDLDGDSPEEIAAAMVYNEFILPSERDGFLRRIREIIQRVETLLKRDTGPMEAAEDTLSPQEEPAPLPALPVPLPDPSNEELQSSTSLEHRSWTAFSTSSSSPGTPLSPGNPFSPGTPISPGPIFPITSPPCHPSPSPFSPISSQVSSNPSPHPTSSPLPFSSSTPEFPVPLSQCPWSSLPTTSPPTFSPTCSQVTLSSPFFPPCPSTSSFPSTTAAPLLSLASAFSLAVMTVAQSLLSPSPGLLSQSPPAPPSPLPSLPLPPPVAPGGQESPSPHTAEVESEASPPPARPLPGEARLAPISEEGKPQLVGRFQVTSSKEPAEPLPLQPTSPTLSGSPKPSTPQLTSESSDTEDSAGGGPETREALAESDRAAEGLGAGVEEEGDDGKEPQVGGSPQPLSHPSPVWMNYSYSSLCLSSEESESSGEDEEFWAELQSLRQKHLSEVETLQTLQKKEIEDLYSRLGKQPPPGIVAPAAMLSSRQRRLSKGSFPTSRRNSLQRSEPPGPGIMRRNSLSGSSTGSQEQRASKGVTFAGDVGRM

## CCN1CCN(Cc2ccc(NC(=O)c3ccc(C)c(Oc4ccnc5[nH]ccc45)c3)cc2C(F)(F)F)CC1
[1]
  inhibition: 6.9%
[2]
  inhibition: 34.9%
[3]
  inhibition: 31.2%
[4]
  inhibition: 11.6%
[5]
  inhibition: > 98%
[6]
  inhibition: 56.6%
[7]
  inhibition: 0.1%
[8]
  inhibition: 17.1%

## CNc1cc(Oc2cc(C(=O)Nc3cc(-n4cnc(C)c4)cc(C(F)(F)F)c3)ccc2C)ncn1
[9]
  inhibition: 5.5%

## CNc1cc(Oc2cc(C(=O)Nc3cc(N4CCN(C)CC4)cc(C(F)(F)F)c3)ccc2C)ncn1
[9]
  inhibition: 12.8%

## CCN1CCN(Cc2ccc(NC(=O)c3ccc(C)c(/C=C/c4cnc5[nH]ccc5c4OC)c3)cc2C(F)(F)F)CC1
[1]
  inhibition: 2.4%
[2]
  inhibition: 21.5%
[3]
  inhibition: 30.2%
[4]
  inhibition: 37%
[5]
  inhibition: > 98%
[6]
  inhibition: 21.3%
[7]
  inhibition: -9.1%
[8]
  inhibition: 28.7%
